Bioassay records as filed in PubChem.
DENV2 CPE rescue – protects cells from dengue virus 2 cytopathic effect | AID 651640 | 1.7% of 350,000 active | CPE inhibition, % at 9.99 µM | DENV2-infected cells, cytopathic effect rescue, plate reader; in the data active = CPE inhibition above about 20%, passing the limit was not always enough; inconclusive = no clear call, values can overlap the other calls; tested in BHK-21 cells;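 note: 0% = median of neutral control wells and 100% = median of positive control wells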
FN deposit inh – fibronectin deposition inhibition; 0.086% of 350,000 active; inhibition, % at 12.6 µM; AID 743247; AH1F fibroblasts, Alexa488-fibronectin deposition fluorescence, overnight;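 active = mean inhibition across replicates of 30% or more, regardless of how many single replicates reach that level; inconclusive = mean under 30% yet at least half of replicates reach 30%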;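 note: positive control wells lacked labelled fibronectin entirely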
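material = AH1F fibroblast monolayer depositing Alexa488-labelled fibronectin into matrix | amount = 10000 AH1F cells/well | buffer or medium = DMEM plus 2% serum, read in PBS | incubation = 1 h cell adhesion before compound, then overnight fibronectin incubation | detection = fluorescence at 485 nm excitation, 525 nm emission | evaluation = percent inhibition as loss of matrix-bound fibronectin fluorescence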
CaV13 ICDI inh – Primary screen for inhibitors of IQ motif and Ca2+-dependent inactivation inhibitor domain binding in CACNA1D, Förster resonance energy transfer in living cells, …; HEK cells, CFP/YFP FRET ICDI-IQ, plate reader, 10 min; percent FRET-ratio fall versus neutral wells; inhibition, % at 12.3 µM; 0.098% of 340,000 active; AID 743397;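 active = mean replicate inhibition of at least 30% and at least 1% of replicates passing that level; inconclusive = only one of the two criteria is met; inactive = neither criterion is met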;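 note: 0% = median of the neutral control wells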
Casp6 inh – blocks human caspase-6 cleavage activity. P55212. purified caspase-6, Z-VEID-R110 cleavage fluorescence. inhibition, % at 12.5 µM. 0.53% of 350,000 active. AID 686996;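 active = mean inhibition across replicates at least about 35%, with every replicate also reaching that limit, limit read from the data; inconclusive = only one of the two criteria met; inactive = neither criterion met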;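 note: 0% = median of neutral control wells and 100% = no fluorescence left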
Target sequence (P55212 24-179 limits assumed): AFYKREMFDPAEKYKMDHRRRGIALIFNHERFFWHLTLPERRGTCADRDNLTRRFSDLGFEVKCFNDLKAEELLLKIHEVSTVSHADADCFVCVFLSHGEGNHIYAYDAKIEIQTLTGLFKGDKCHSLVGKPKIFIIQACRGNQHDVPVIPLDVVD
Target sequence (P55212 194-293 limits assumed): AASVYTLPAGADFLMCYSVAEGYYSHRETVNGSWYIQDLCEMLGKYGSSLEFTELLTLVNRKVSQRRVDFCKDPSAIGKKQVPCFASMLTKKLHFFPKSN
Xi reactivation – X-chromosome reactivation activator; activation, % at 7.58 µM; XiGFP mouse fibroblasts, % GFP-positive cells imaging, 3 d; cells co-treated with 5-aza-dC sensitizer; scaled so ellipticine positive control = 100%; 0.055% of 360,000 active; AID 743238;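 active = mean normalized replicate activation at least 10% and every replicate at or above 10%; inconclusive = only one of the two criteria met; inactive = mean below 10% and not all replicates reach 10%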;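 note: 0% = median of on-plate neutral control wells and 100% = ellipticine 6 µM median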
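Material: SV40-immortalized XiGFP fibroblast cells, line 68-5-11 | Buffer or medium: DMEM containing 5-aza-dC | Dosing: One concentration, pinned | Times: 3 d treatment, 15 min room-temperature fixation | Controls: Ellipticine 6 µM positive control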
Active calls of the source: *; ? = inconclusive; · = no result given; + = active, no number; ! = not active in a repeat. Shown are actives, neighbours in structure and some others; about 2% of the full set was active somewhere.

SMILES | DENV2 CPE rescue | FN deposit inh | CaV13 ICDI inh | Casp6 inh | Xi reactivation
COc1cccc(S(=O)(=O)N2C[C@@H]3N[C@H](C2)C3c2ccc(-c3ccccc3C)cc2)c1 (stereo partly drawn) | 4 | 11 | · | 37*! | 0
COc1cc(N)c2ncccc2c1Cl | -1 | 3 | -2 | 56* | 0
COCC(=O)N(C)C[C@H]1Oc2ncc(C#Cc3cccnc3)cc2C(=O)N([C@H](C)CO)C[C@H]1C | 24* | -8 | · | 1 | -1
OC(c1ccccc1)C(NCc1ccccc1)c1ccccc1 (stereo not drawn) | 21* | 3 | -13 | -1 | 0
COc1ccc(Cl)cc1NC(=O)c1ccc2c(SCC(=O)O)c3c(nc2c1)CCCC3 | 8 | 2 | -2 | 37* | 0
CCOC(=O)Cc1c(C)nc(N)[nH]c1=O | 3 | -22 | 7 | -1 | 0
S=c1[nH]nc(-c2cccnc2)n1/N=C/C=C/c1ccco1 | ? | -9 | 0 | 39* | 0
O=C(C[C@@H]1C[C@@H]2c3cc(NC(=O)Nc4ccccc4F)ccc3O[C@@H]2[C@H](CO)O1)NCC1CC1 | 68* | -2 | · | -3 | 0
C[C@H](CO)N1C[C@H](C)[C@@H](CN(C)C(=O)Nc2ccc3c(c2)OCO3)Oc2c(NS(=O)(=O)c3ccccc3)cccc2C1=O | 28*! | 15 | -9 | -2 | -1
COc1ccc(S(=O)(=O)N(C)C[C@@H]2Oc3c(NC(=O)C4CCOCC4)cccc3C(=O)N([C@H](C)CO)C[C@H]2C)cc1 | · | -6 | · | 0 | -1
CNC[C@@H]1Oc2c(NC(=O)NC(C)C)cccc2C(=O)N(C)C[C@H]1C | · | · | · | · | 0
CNC[C@@H]1Oc2ccc(NS(=O)(=O)c3ccc(F)cc3)cc2CC(=O)N([C@@H](C)CO)C[C@H]1C | ? | · | · | 1 | 0
NCC[C@@H]1CC[C@H](NC(=O)c2ccccc2F)[C@H](CO)O1 | 11 | -1 | · | 4 | 0
CC(C)CC#Cc1cnc2c(c1)C(=O)N([C@@H](C)CO)C[C@@H](C)[C@H](CN(C)Cc1ccccc1)O2 | 6 | 4 | · | 2 | -1
C/C=C/c1ccc([C@@H]2[C@@H](CO)N(C(C)=O)C23CN(C(=O)c2ccncc2)C3)cc1 | 25* | · | · | 2 | 0
CC(C)(C)Cc1c(-c2ccc(Br)cc2)nc2ccc(Br)cn12 | 101* | -7 | -4 | -1 | 0
CCCC#Cc1ccc([C@H]2[C@@H](CO)N3C(=O)CN(C(=O)NC4CCCC4)C[C@H]23)cc1 | -2 | · | · | 3 | 0
CC(=O)c1cc2c(ccc3ccccc32)oc1=O | ? | 1 | + | 2 | 3
Cc1noc(C)c1NC(=O)N[C@@H]1CC[C@@H](CCNC(=O)C2CCC2)O[C@H]1CO | 5 | · | · | -2 | 0
C[C@H](O)C#Cc1ccc2c(c1)O[C@@H](CN(C)C(=O)C1CC1)[C@@H](C)CN([C@H](C)CO)S2(=O)=O | -2 | · | · | 0 | 0
COC1C(CO)OC(n2c3c(Cl)cccc3c3c4c(c5c6cccc(Cl)c6[nH]c5c32)C(=O)NC4=O)C(O)C1O (stereo not drawn) | ? | -11 | -11 | 1 | 23*
C[C@H]1CN([C@@H](C)CO)C(=O)c2cc(NC(=O)CCCN(C)C)ccc2O[C@@H]1CN(C)S(=O)(=O)c1ccc(Cl)cc1 | + | · | · | 0 | 0
CO[C@@H]1CN(C)C(=O)c2ccc(NC(=O)C3CC3)cc2OC[C@@H](C)N(Cc2cncnc2)C[C@@H]1C | · | -5 | · | · | 0
Cc1noc(C)c1NC(=O)Nc1ccc2c(c1)CC(=O)N([C@@H](C)CO)C[C@H](C)[C@@H](CN(C)Cc1ccc(C(=O)Nc3ccccc3N)cc1)O2 | -6 | 6 | · | 1 | 0
CO[C@@H]1CN(C)C(=O)c2ccc(NC(=O)NC(C)C)cc2OC[C@H](C)N(C(=O)CC2CC2)C[C@H]1C | 32* | -8 | · | -1 | 0
SMILES | DENV2 CPE rescue | FN deposit inh | CaV13 ICDI inh | Casp6 inh | Xi reactivation
Cc1ccc(S(=O)(=O)N(C)C[C@@H]2OCCCC[C@H](C)Oc3ccc(NC(=O)NC(C)C)cc3C(=O)N([C@@H](C)CO)C[C@H]2C)cc1 | -6 | -9 | · | 1 | 0
C=CCNC(=O)c1onc(CSc2ccc(F)c(F)c2)c1C(=O)NCC=C | · | -1 | -3 | · | 0
Cc1ccc(NC(=O)CN2C(=O)N/C(=C/c3cc(C)n(-c4ccc(C(=O)O)cc4)c3C)C2=O)cc1 | 7 | -3 | -2 | 54* | 0
CC(C)C[C@@H](CN=[N+]=[N-])N1CCN(C)CCC1=O | -13 | -2 | -5 | -12 | 0
O=c1ccn([C@@H]2O[C@H](CO)[C@@H](O)[C@H]2O)c(=O)[nH]1 | -1 | -3 | -6 | · | 0
CCc1cc2c(=O)[nH]c(Cc3ccc(OC)cc3)nc2s1 | -2 | 1 | -15 | -1 | 0
COCCNC(=S)N/N=C/c1ccc(-c2ccc([N+](=O)[O-])cc2)o1 | -6 | 0 | + | 1 | 2
CC(C)(C)OC(=O)C[C@@H]1C/C=C\C[C@@H](CC(=O)N[C@@H](CO)Cc2ccccc2)C(=O)NC[C@@H](c2ccccc2)OC1=O | 11 | -1 | -4 | 0 | 0
COc1ccc(CNC(=O)C[C@@H]2C=C[C@@H](NS(=O)(=O)c3cccc(OC)c3)[C@H](CO)O2)cc1 | -2 | · | · | 1 | 0
CCCN1Cc2cccc(C(=O)Nc3ccc4c(c3)OCCO4)c2C1=O | 94* | -3 | -11 | -4 | 0
COCCNC(=O)c1ccc2c3n(nc2c1)-c1ccc(Cl)cc1CO3 | 122* | -7 | -11 | 5 | 0
O=C(C[C@H]1C=C[C@@H](NC(=O)C2CC2)[C@@H](CO)O1)Nc1ccccc1 | -4 | · | · | 0 | 0
Cc1cc(F)ccc1-c1cc(C(=O)NCc2ccco2)[nH]n1 | 57* | 2 | -11 | 0 | 0
COc1ccc(-c2ccc3c(c2)[C@@H]2[C@@H](CCN2C(=O)NC2CCCC2)[C@H](CO)N3C)cc1 | -12 | 0 | · | 0 | 0
CCCNC(=O)[C@@H]1[C@@H](CO)[C@@H]2Cn3c(ccc(-c4ccc(F)cc4)c3=O)[C@@H]2N1CCC | 0 | · | · | 0 | 0
COc1ccc2c3c([nH]c2c1)[C@H](CO)N(C(=O)CN1CCOCC1)CC31CCN(C)CC1 | -7 | · | · | -11 | 0
CCCN(C)C[C@H]1Oc2ncc(-c3ccncc3)cc2C(=O)N([C@@H](C)CO)C[C@@H]1C | -8 | · | · | -6 | 2
CCOC(=O)c1cc(CC)sc1NC(=O)CC1Sc2ccc(C(F)(F)F)cc2NC1=O (stereo not drawn) | · | 4 | -4 | · | 0
COc1ccc(S(=O)(=O)Nc2ccc3c(c2)C(=O)N([C@@H](C)CO)C[C@H](C)[C@@H](CN(C)C(=O)Cc2ccccc2)OCCCC[C@@H](C)O3)cc1 | 26* | · | · | -1 | -1
COc1ccc(CCNC(=O)[C@@]2(Cc3ccccc3I)c3ccccc3C(=O)N(Cc3ccccc3OC)[C@H]2c2ccc(CO)cc2)cc1 | -4 | · | · | -2 | ·
